ChEMBL document CHEMBL1154198, “Chemical genetics of Plasmodium falciparum” (Nature, 2010)

What was measured:
[1] = test system: Toxoplasma gondii; assay: ST_JUDE: Growth inhibition of to Toxoplasma gondii, in human U-2OS cells, as measured by luciferase.; format: functional, organism-based; details: RH, U2OS
How it was run: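 T. gondii parasites engineered to express luciferase; drug sensitivity read by luminescence.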

[2] = test system: Plasmodium falciparum; assay: ST_JUDE: Cytotoxicity against Plasmodium falciparum D10 transfected with yeast DHOD; format: functional, organism-based
[3] = ST_JUDE: Cytotoxicity using luciferase to measure ATP as an indicator of the viability of human Burkitt''s lymphoma lymphoblast cells (Raji); format: toxicity, cell-based
[4] = test system: Plasmodium falciparum; assay: ST_JUDE: Plasmodium falciparum 3D7 EC50 (uM) as measured by SYBR green dye; format: functional, organism-based
[5] = test system: Plasmodium falciparum; assay: ST_JUDE: Cytotoxicity against Plasmodium falciparum K1; format: functional, organism-based
How it was run: (§1)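 Asexual P. falciparum grown in human erythrocytes, exposed to compounds for 72 h, and growth read as the DNA quantity in treated versus control cultures. Dose-response run at 12 concentrations from 10 μM to 5 nM.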

[6] = test system: Plasmodium falciparum; assay: ST_JUDE: Cytotoxicity against Plasmodium falciparum SB-A6; format: functional, organism-based
[7] = ST_JUDE: Cytotoxicity using luciferase to measure ATP as an indicator of the viability of human epithelial hepatocellular carcinoma cells (HepG2); format: toxicity, cell-based
[8] = test system: Plasmodium falciparum; assay: ST_JUDE: Cytotoxicity against Plasmodium falciparum V1/S; format: functional, organism-based
[9] = ST_JUDE: Cytotoxicity using luciferase to measure ATP as an indicator of the viability of human foreskin fibroblast cells (BJ); format: toxicity, cell-based
[10] = test system: Plasmodium falciparum; assay: ST_JUDE: Cytotoxicity against Plasmodium falciparum Dd2; format: functional, organism-based
[11] = test system: Leishmania major; assay: ST_JUDE: Cytotoxicity using Alamar Blue to measure viability of Leishmania major; format: functional, organism-based
How it was run: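 L. major promastigotes; drug susceptibility read with Alamar Blue.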

[12] = test system: Plasmodium falciparum; assay: ST_JUDE: Plasmodium falciparum K1 EC50 (uM) as measured by SYBR green dye; format: functional, organism-based
[13] = test system: Trypanosoma brucei; assay: ST_JUDE: Cytotoxicity using luciferase to measure ATP as an indicator of the viability of Trypanosoma brucei; format: functional, organism-based
[14] = test system: Plasmodium falciparum; assay: ST_JUDE: Cytotoxicity against Plasmodium falciparum W2; format: functional, organism-based
[15] = test system: Plasmodium falciparum; assay: ST_JUDE: Cytotoxicity against Plasmodium falciparum 3D7; format: functional, organism-based; how it was run: as §1
[16] = ST_JUDE: Cytotoxicity using luciferase to measure ATP as an indicator of the viability of human epithelial embryonic kidney cells (HEK293); format: toxicity, cell-based

Row | SMILES | EC50 [4] [nM] | EC50 [12] [nM] | EC50 [1] [nM] | EC50 [2] [nM] | EC50 [3] [nM] | EC50 [5] [nM] | EC50 [6] [nM] | EC50 [7] [nM] | EC50 [8] [nM] | EC50 [9] [nM] | EC50 [10] [nM] | EC50 [11] [nM] | EC50 [13] [nM] | EC50 [14] [nM] | EC50 [15] [nM] | EC50 [16] [nM]
1 | CCOC(=O)c1cccc(NC(=O)CC2C(=O)N(c3ccc(F)cc3)C(=O)N2CCC(C)C)c1 (centres undefined) | 593 | 1160 | > 23800 | 950 | > 43400 | > 11100 | 1060 | > 43400 | 1070 | > 43400 | 635 | > 18600 | 11800 | > 11100 | 945 | > 43400
2 | CCOc1cc(C2CC(=O)NC3=C2C(=O)CC(c2cc(OC)ccc2OC)C3)ccc1O (centres undefined) | 1070 | 1280 | > 22400 | 1140 | > 40900 | 1090 | 1130 | > 40900 | 1660 | > 40900 | 1380 | > 17500 | > 39200 | 1980 | 1050 | > 40900
3 | Fc1ccc(Nc2nc(NCc3ccccc3)c3ccccc3n2)cc1 | 902 | 782 | > 22300 | 868 | 13700 | 962 | 321 | 6780 | 2580 | 15200 | 644 | 2.4 | 7890 | 3540 | 626 | 16800
4 | CC[n+]1c(/C=C/c2ccc(N(C)C)cc2)ccc2cc(OC)ccc21 | 1690 | 707 | > 12700 | 372 | 529 | 471 | 702 | 2990 | 430 | > 23200 | 174 | 0.5 | 343 | 92.2 | 247 | > 23200
5 | CCOC(=O)C1=C(C)N=c2s/c(=C\c3cc(Cl)ccc3O)c(=O)n2C1c1ccc(N(C)C)cc1 (centres undefined) | > 15000 | 1000 | > 9980 | > 4680 | > 18200 | 446 | 2690 | > 18200 | 235 | > 18200 | 1820 | > 7800 | 6200 | > 4680 | > 4680 | > 18200
6 | CCCCCCCn1ccc(=N)cc1 | 3100 | 2520 | > 28200 | 3840 | 10800 | 2310 | 4160 | > 51400 | 10300 | > 51400 | 2730 | > 22000 | > 49300 | > 13200 | 2190 | > 51400
7 | COc1ccc(C2CC(=O)NC3=C2C(=O)CC(c2ccc(F)cc2)C3)cc1OC (centres undefined) | 661 | 1070 | > 22700 | 1850 | > 41400 | 1190 | 2090 | > 41400 | 1990 | > 41400 | 1130 | > 17700 | > 39700 | 1490 | 1440 | > 41400
8 | CCOc1ccc2nc(C)cc(Nc3ccc(Cl)cc3)c2c1 | 444 | 1340 | > 21700 | 536 | 19800 | 4080 | 296 | 7260 | 2770 | 8780 | 577 | 379 | 8100 | 754 | 1070 | 21200
9 | CSc1ccc2ccccc2[n+]1C | 1590 | 893 | > 20300 | 1110 | > 37100 | 588 | 1200 | > 37100 | 1830 | > 37100 | 1530 | > 15900 | > 35600 | 3210 | 590 | > 37100
10 | C#CC[n+]1ccn2c(C)ccc2c1CC | > 15000 | 1380 | > 27300 | > 12800 | 40700 | 1420 | 2530 | > 49800 | > 12800 | > 49800 | 1540 | > 21300 | > 47700 | 3440 | 1680 | > 49800
11 | Cc1ccc(NC(=O)c2c(I)cnn2C)cc1[N+](=O)[O-] | 705 | 1050 | > 25100 | > 11700 | > 45700 | > 11700 | > 11700 | > 45700 | 3730 | > 45700 | 822 | > 19600 | > 43900 | 583 | 769 | > 45700
12 | Cc1ccccc1/N=C1\C=C(NS(=O)(=O)c2ccc(F)cc2)c2ccccc2C1=O | 497 | 182 | > 19100 | 161 | 3140 | 98.1 | 303 | 6130 | 114 | 5880 | 435 | > 14900 | 946 | 216 | 221 | 6290
13 | Cc1ccc(C2(c3ccc(C)cc3)CC2C(=O)Nc2ccc([N+](=O)[O-])cc2O)cc1 (centres undefined) | 658 | 582 | > 21100 | 1600 | 10600 | 741 | 1830 | 10700 | 1260 | 11000 | 2090 | > 16500 | 4780 | 1830 | 1010 | 11400

Now from value to compound, other results behind:

Row | EC50 [4] [nM] | EC50 [12] [nM] | SMILES | EC50 [1] [nM] | EC50 [2] [nM] | EC50 [3] [nM] | EC50 [5] [nM] | EC50 [6] [nM] | EC50 [7] [nM] | EC50 [8] [nM] | EC50 [9] [nM] | EC50 [10] [nM] | EC50 [11] [nM] | EC50 [13] [nM] | EC50 [14] [nM] | EC50 [15] [nM] | EC50 [16] [nM]
14 | 121 | 191 | c1ccc(CCNc2ccnc3cc4ccccc4cc23)cc1 | > 17000 | 1000 | 9530 | 671 | 171 | 1320 | 833 | 6620 | 150 | > 13300 | 2880 | 674 | 267 | 7190
15 | 119 | 170 | COc1ccccc1Cn1ccnc1SCC(=O)Nc1cc(C(F)(F)F)ccc1Cl | > 21400 | > 10000 | > 39100 | 252 | > 10000 | > 39100 | 288 | > 39100 | 246 | > 16700 | 12100 | 2670 | 190 | > 39100
16 | 285 | 368 | CCc1nc2nc(C)cc(Nc3ccc(I)cc3)n2n1 | > 21600 | > 10100 | > 39500 | 641 | > 10100 | > 39500 | 1160 | > 39500 | 456 | > 16900 | > 37800 | 595 | 347 | > 39500
17 | 439 | 325 | CCN1/C(=C/c2cccc[n+]2C)C=Cc2cc(C)ccc21 | > 17600 | 1540 | > 32200 | 1890 | 2050 | > 32200 | > 8270 | > 32200 | 1700 | 107 | 7210 | > 8270 | 1500 | > 32200
18 | 253 | 94.6 | COCCO/C(O)=C1\C(C)=NC2=C(C(=O)CC(c3ccc(OC)c(OC)c3)C2)C1c1ccc(F)cc1 (centres undefined) | > 23200 | 2990 | > 42400 | 518 | 2670 | > 42400 | 1620 | > 42400 | 526 | > 18200 | 17400 | 470 | 740 | > 42400
19 | 276 | 125 | CCCO/C(O)=C1\C(C)=NC2=C(C(=O)CC(c3ccc(OC)c(OC)c3)C2)C1c1ccccc1OC (centres undefined) | 16100 | 414 | > 47000 | 328 | 288 | > 47000 | 392 | > 47000 | 416 | > 20100 | 10400 | 290 | 385 | > 47000
